Hits are enriched below; roughly 3.1% of the tested compounds scored in any of these assays.
KCNK9 inh: KCNK9 potassium channel inhibitors, primary screen, HEK293 cells, thallium flux | B-score at 10 µM | FluxOR thallium flux fluorescence; stronger effect = lower value | Potassium channel subfamily K member 9 (Homo sapiens), Q9NPC2 | 1.2% of 310,000 active;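 active = ratio B-score over 3 SD below the library mean, with starting fluorescence within 5 SD of its mean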;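 note: negative B-score means less thallium flux so channel inhibition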
KCNQ1 block: inhibitors of human KCNQ1 channel, primary screen, cell-based, thallium flux, high-throughput; AID 2642, 2010; B-score at 10 µM; 1.3% of 310,000 active; CHO-K1 KCNQ1, FluxOR thallium flux fluorescence; stronger effect = higher value; Potassium voltage-gated channel subfamily KQT member 1 (Homo sapiens), P51787;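 active = compounds whose thallium flux B-score, printed positive for inhibition, exceeds three library SD while starting fluorescence stays within three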;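 note: channel opened by potassium depolarization with thallium stimulus after 20 min compound exposure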
hERG rescue: hERG rescue from dofetilide block, primary screen, cell-based, CHO-hERG, FluxOR thallium flux, dofetilide IC70; Voltage-gated inwardly rectifying potassium channel KCNH2 (Homo sapiens), Q12809; dofetilide IC70 present; activation (rescue from dofetilide block), less the hit threshold, % at 10 µM; 0.51% of 310,000 active;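 active = activation above the mean of controls blocked by dofetilide plus 5 SD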;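 note: thallium influx through hERG after potassium depolarization seen as dye fluorescence rise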
KCNQ1 act: potentiators or activators of KCNQ1 channel, primary screen, cell-based, thallium flux, high-throughput. CHO-K1 KCNQ1, thallium flux FluxOR fluorescence; stronger effect = higher value. B-score at 10 µM. 0.35% of 310,000 active;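 active = fluorescence ratio B-score, a plate-corrected score, at least three library SD, with initial intensity B-score within 5 SD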
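System: Stable KCNQ1 CHO-K1 line | Incubation: 90 min dye loading and 20 min compound exposure, both at room temperature | Measure: Ratio B score | Medium: Assay buffer for compound exposure, DMSO matched across wells | Compound dosing: Single-concentration screen | Probe or stimulus: K+/Tl+ depolarizing stimulus | Measured by: Kinetic FluxOR fluorescence, 10 s baseline plus 110 s post-stimulus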
KCNK3 inh: human KCNK3 channel inhibitors, primary screen, CHO cells, FluxOR thallium flux, B-score; B-score at 10 µM; 0.84% of 340,000 active; FluxOR fluorescence; stronger effect = lower value;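 active = B-score under library mean minus 4 SD, starting fluorescence ratio at most library mean plus 5 SD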;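 note: more negative B-score means stronger inhibition of thallium flux through KCNK3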
Target sequence (O14649 whole entry, looked up): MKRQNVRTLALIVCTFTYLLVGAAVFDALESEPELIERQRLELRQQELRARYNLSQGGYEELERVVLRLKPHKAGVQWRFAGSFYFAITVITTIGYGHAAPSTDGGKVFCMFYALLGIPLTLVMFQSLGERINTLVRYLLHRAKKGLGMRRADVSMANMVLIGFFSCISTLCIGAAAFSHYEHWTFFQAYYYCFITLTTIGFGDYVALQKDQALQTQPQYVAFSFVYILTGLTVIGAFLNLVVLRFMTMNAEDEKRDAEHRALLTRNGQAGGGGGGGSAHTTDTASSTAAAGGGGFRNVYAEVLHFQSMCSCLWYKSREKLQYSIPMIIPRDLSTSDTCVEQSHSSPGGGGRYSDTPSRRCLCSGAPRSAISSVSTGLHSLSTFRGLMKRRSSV
KCNK9 block conf: KCNK9 potassium channel inhibitors, confirmation, HEK293 cells, thallium flux, duplicate; shares compounds with KCNK9 inh; FluxOR thallium flux fluorescence; inhibition, % at 10 µM; 43% of 4,900 active; AID 492992, 2010;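 active = thallium signal inhibited by more than 5 SD of the compound-free buffer control wells, on both duplicate plates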;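 note: 0% = assay buffer control wells without compound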
Kir21 sel: mouse Kir2.1 channel inhibition, confirmation, selectivity assay for KCNK9 modulator project, cell-based, HEK293, thallium flux; Kir2.1 cells, FluxOR thallium flux fluorescence; shares compounds with KCNK9 inh; inhibition, % at 10 µM; AID 492993, 2010; 4% of 4,900 active;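 active = thallium signal drop more than 5 SD beyond the mean of the no-compound control wells, seen in both duplicate plates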;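 note: signal is fluorescence rise after thallium addition divided by baseline fluorescence; plate controls were assay buffer only for no effect and full block by chlorpromazine control for full effect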
HEK293 Tl ctr: thallium flux in non-induced HEK293 cells, confirmation, counter-screen for KCNK9 inhibitor project, cell-based, second counter screen, non-induced KCNK9-HEK293; shares compounds with KCNK9 inh; FluxOR thallium flux; 40% of 4,900 active; inhibition, % at 10 µM;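 active = thallium signal drop beyond 5 SD of the untreated control mean, on both duplicate plates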;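 note: plate controls were buffer only IC0 wells for no effect and SID17386958 at its maximal inhibitory level for full effect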
Numbers without * were called inactive; i = inactive; / = no result shown.

SMILES	KCNK9 inh	KCNQ1 block	hERG rescue	KCNQ1 act	KCNK3 inh	KCNK9 block conf	Kir21 sel	HEK293 Tl ctr
COc1ccccc1C(=O)N1CCN(c2cccc(C(F)(F)F)c2)CC1	i	i	-5.0	i	i	/	/	/
CCOc1ccc(-c2nc(CSCC(=O)NC3CCCc4ccccc43)c(C)o2)cc1 (stereo unspecified)	-8.3*	6*	-9.1	i	i	43.5%*	i	42.0%*
Cc1cccc(NC(=S)NC(=O)c2ccc(-c3ccccc3)cc2)n1	-11.4*	i	-9.8	i	i	i	i	i
Cc1ccc(S(=O)(=O)N2c3ccccc3OCC2C(C)(C)C)cc1 (stereo unspecified)	i	i	-8.0	i	i	/	/	/
COc1ccccc1NC(=O)/C(C#N)=C/c1cccn1C	i	i	-3.3	i	i	/	/	/
COC(=O)c1cccc(N(CC(=O)NC2CCCCC2)C(=O)CNC(=O)c2cccs2)c1	i	i	-3.5	i	i	/	/	/
O=C1Cc2cc([N+](=O)[O-])ccc2N1c1c(Cl)cccc1Cl	i	i	-3.9	i	i	/	/	/
O=C(NCc1ccccc1)c1onc(CSc2ccc(F)cc2)c1C(=O)NCc1ccccc1	i	i	-4.9	i	i	i	i	i
CCn1c(SCc2ccccc2Cl)nc2nc3c(cc2c1=O)CCCC3	i	i	-12.0	i	i	i	i	i
CCCn1c2c(c(O)c(C(=O)Nc3ncccc3C)c1=O)CCCC2	i	i	-14.1	i	i	/	/	/
O=C(N[C@H]1C/C=C\C[C@H](CC(=O)N(CCO)Cc2ccccc2)C(=O)N[C@H](Cc2c[nH]c3ccccc23)COC1=O)OCC1c2ccccc2-c2ccccc21	/	/	/	/	i	/	/	/
CCn1c(=O)c(CCC(=O)N2CCN(c3ccccn3)CC2)c(C)c2c(C)nn(-c3cccc(C)c3)c21	i	i	-10.3	i	i	/	/	/
CC(=O)c1ccc(NC(=O)CN2CCCC2)cc1	i	i	-3.4	i	i	/	/	/
O=C(Nc1ccc(OC(F)F)c(Cl)c1)C(c1ccccc1)c1ccccc1	-10.5*	i	-16.1	i	i	25.0%*	i	41.0%*
Cc1cc(C(=O)OC(C)C(=O)N2CCc3ccccc32)ccc1[N+](=O)[O-] (stereo unspecified)	i	i	-10.6	i	i	i	i	i
CCSc1nsc(NC(=O)Nc2ccccc2F)n1	i	i	-6.8	i	i	/	/	/
CCn1c(=O)n(CC)c2cc(N3CCCC3)c(NC(=O)c3ccccc3OC)cc21	-8.97*	i	-12.9	i	i	42.0%*	i	i
Cc1ccc(C(=O)O)cc1NC(=S)NC(=O)c1ccc(-c2ccccc2)cc1	i	i	-7.5	i	i	i	i	i
CCSc1nnc(NC(=O)NC(C)(C(F)(F)F)C(F)(F)F)s1	i	i	-10.9	i	i	/	/	/
CC1CN(C(=O)CSc2nnc(NC(=O)NC(C)(C)C)s2)CC(C)O1 (stereo unspecified)	i	i	-10.2	i	i	/	/	/
CCC(C(=O)O)n1nnc(-c2ccc(-c3ccc(OC)cc3)cc2)n1 (stereo unspecified)	i	i	-3.9	i	i	/	/	/
Cc1nn2c(NCC(C)C)c3c(nc2c1-c1ccccc1)CCC3	i	i	-11.0	i	i	/	/	/

Assay outcomes as filed in PubChem.
